Measured values: ChEMBL document CHEMBL4196069 (Eur J Med Chem, 2018)
Activity calls are given as the source filed them. No cut-off for these calls is given here.

Assays:
[1] = tested on: HL-60; experiment: Antiproliferative activity against human HL60 cells after 72 hrs by MTT assay; type: functional, cell-based; conditions: HL-60, 72 h
Outline: (§1)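 Cells pre-incubated 24 h at 37 °C in humidified 5% CO2, then exposed to compounds for 72 h. MTT (5 mg/mL) was added for 4 h, formazan was dissolved in DMSO, and OD was read at 570 nm. Vehicle control was 0.1% DMSO. IC50 was calculated from inhibition ratios as the mean ± SD of three independent experiments.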

[2] = tested on: PC-3; experiment: Antiproliferative activity against human PC3 cells after 72 hrs by MTT assay; type: functional, cell-based; conditions: PC-3, 72 h; outline: as §1
[3] = tested on: Bel-7402; experiment: Antiproliferative activity against human Bel7402 cells after 72 hrs by MTT assay; type: functional, cell-based; conditions: Bel-7402, 72 h; outline: as §1
[4] = tested on: Bel7402/5-FU; experiment: Antiproliferative activity against human Bel7402/5-FU cells after 72 hrs by MTT assay; type: functional, cell-based; outline: as §1
[5] = tested on: L02; experiment: Antiproliferative activity against human LO2 cells after 72 hrs by MTT assay; type: cell-based; conditions: L02, 72 h; outline: as §1
[6] = Selectivity index, ratio of IC50 for human LO2 cells to IC50 for human Bel7402 cells; type: toxicity; conditions: LO2 cells versus Bel7402 cells, read-out: Ratio IC50
Outline: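 Selectivity index = IC50(L-O2)/IC50(Bel-7402), both IC50s from the 72 h MTT assay (mean of three independent experiments).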

[7] = tested on: Bel-7402; experiment: Cell cycle arrest in human Bel7402 cells assessed as accumulation at G2/M phase at 0.125 uM after 72 hrs by propidium iodide staining-based flow cytometric method (reference value: 23.71%); type: functional
[8] = tested on: Bel-7402; experiment: Cell cycle arrest in human Bel7402 cells assessed as accumulation at G1 phase at 0.25 uM after 72 hrs by propidium iodide staining-based flow cytometric method (reference value: 39.28%); type: functional
[9] = tested on: Bel-7402; experiment: Cell cycle arrest in human Bel7402 cells assessed as accumulation at G2/M phase at 0.25 uM after 72 hrs by propidium iodide staining-based flow cytometric method (reference value: 23.71%); type: functional
[10] = tested on: Bel-7402; experiment: Cell cycle arrest in human Bel7402 cells assessed as accumulation at S phase at 0.25 uM after 72 hrs by propidium iodide staining-based flow cytometric method (reference value: 37.02%); type: functional
[11] = tested on: Bel-7402; experiment: Cell cycle arrest in human Bel7402 cells assessed as accumulation at G2/M phase at 0.5 uM after 72 hrs by propidium iodide staining-based flow cytometric method (reference value: 23.71%); type: functional
[12] = tested on: Bel-7402; experiment: Cell cycle arrest in human Bel7402 cells assessed as accumulation at S phase at 0.5 uM after 72 hrs by propidium iodide staining-based flow cytometric method (reference value: 37.02%); type: functional
[13] = tested on: Bel-7402; experiment: Induction of apoptosis in human Bel7402 cells assessed as chromatin condensation at 0.125 to 0.25 uM after 48 hrs by Hoechst 33258 staining based fluorescent microscopic method; type: functional, cell-based
Outline: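 Bel-7402 cells were seeded and grown 24 h, treated at 0.125, 0.25 and 0.5 µM for 48 h, then harvested by mild trypsinization and washed in PBS. They were stained with Hoechst 33258 for 15 min at room temperature in the dark and examined by fluorescence microscopy with a DAPI filter. Untreated cells served as control.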

[14] = tested on: Bel-7402; experiment: Induction of apoptosis in human Bel7402 cells after 72 hrs by Annexin V-FITC/propidium iodide staining based flow cytometry; type: functional, cell-based
[15] = tested on: Bel-7402; experiment: Induction of apoptosis in human Bel7402 cells assessed as early apoptotic cells at 0.125 uM after 72 hrs by Annexin V-FITC/propidium iodide staining based flow cytometry (reference value: 1.65%); type: functional
[16] = tested on: Bel-7402; experiment: Induction of apoptosis in human Bel7402 cells assessed as necrotic cells at 0.125 uM after 72 hrs by Annexin V-FITC/propidium iodide staining based flow cytometry (reference value: 13.05%); type: functional
[17] = tested on: Bel-7402; experiment: Induction of apoptosis in human Bel7402 cells assessed as early apoptotic cells at 0.25 uM after 72 hrs by Annexin V-FITC/propidium iodide staining based flow cytometry (reference value: 1.65%); type: functional
[18] = tested on: Bel-7402; experiment: Induction of apoptosis in human Bel7402 cells assessed as late apoptotic cells at 0.25 uM after 72 hrs by Annexin V-FITC/propidium iodide staining based flow cytometry (reference value: 2.82%); type: functional
[19] = tested on: Bel-7402; experiment: Induction of apoptosis in human Bel7402 cells assessed as necrotic cells at 0.25 uM after 72 hrs by Annexin V-FITC/propidium iodide staining based flow cytometry (reference value: 13.05%); type: functional
[20] = tested on: Bel-7402; experiment: Induction of apoptosis in human Bel7402 cells assessed as viable cells at 0.25 uM after 72 hrs by Annexin V-FITC/propidium iodide staining based flow cytometry (reference value: 82.48%); type: functional; conditions: Bel-7402, 72 h, read-out: Activity
[21] = tested on: Bel-7402; experiment: Induction of apoptosis in human Bel7402 cells assessed as late apoptotic cells at 0.5 uM after 72 hrs by Annexin V-FITC/propidium iodide staining based flow cytometry (reference value: 2.82%); type: functional
[22] = tested on: Bel-7402; experiment: Induction of apoptosis in human Bel7402 cells assessed as necrotic cells at 0.5 uM after 72 hrs by Annexin V-FITC/propidium iodide staining based flow cytometry (reference value: 13.05%); type: functional
[23] = tested on: Bel-7402; experiment: Induction of mitochondrial membrane depolarization in human Bel7402 cells after 24 to 48 hrs by JC1 staining based flow cytometric analysis; type: functional, cell-based
[24] = tested on: Bel-7402; experiment: Upregulation of Bax level in human Bel7402 cells after 72 hrs by Western blot analysis; type: functional, cell-based
Outline: (§2)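 Bel-7402 cells were treated for 72 h at the indicated concentrations (0.125–0.5 µM) and lysed. Lysates were cleared at 14,000 g for 10 min at 4 °C, and 25 µg protein per lane was run on 10% SDS-PAGE and transferred to nitrocellulose. Membranes were blocked in 5% milk, probed overnight at 4 °C with monoclonal antibodies, and detected by ECL. Densitometry was normalized to GAPDH.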

[25] = tested on: Bel-7402; experiment: Downregulation of Bcl-2 level in human Bel7402 cells after 72 hrs by Western blot analysis; type: functional, cell-based; outline: as §2
[26] = tested on: Bel-7402; experiment: Upregulation of caspase-3 level in human Bel7402 cells at 0.125 to 0.5 uM after 72 hrs by Western blot analysis; type: functional, cell-based; outline: as §2
[27] = tested on: Bel-7402; experiment: Upregulation of caspase-9 level in human Bel7402 cells at 0.125 to 0.5 uM after 72 hrs by Western blot analysis; type: functional, cell-based; outline: as §2
[28] = tested on: Bel-7402; experiment: Induction of cyto-c accumulation in human Bel7402 cells cytosol at 0.125 to 0.5 uM after 72 hrs by Western blot analysis; type: functional, cell-based; outline: as §2
[29] = tested on: Bel-7402; experiment: Induction of mitochondrial membrane depolarization in human Bel7402 cells assessed as cell with intact mitochondrial membrane potential at 0.125 uM after 24 to 48 hrs by JC-1 staining based flow cytometric analysis (reference value: 98.83%); type: functional
[30] = tested on: Bel-7402; experiment: Induction of mitochondrial membrane depolarization in human Bel7402 cells assessed as cell with intact mitochondrial membrane potential at 0.25 uM after 24 to 48 hrs by JC-1 staining based flow cytometric analysis (reference value: 98.83%); type: functional
[31] = tested on: Bel-7402; experiment: Induction of mitochondrial membrane depolarization in human Bel7402 cells assessed as cell with intact mitochondrial membrane potential at 0.5 uM after 24 to 48 hrs by JC-1 staining based flow cytometric analysis (reference value: 98.83%); type: functional

## C[C@H]1CCC/C=C/[C@@H]2C[C@H](O)C[C@H]2[C@H](OC(=O)c2ccc(N(CCCl)CCCl)cc2)/C=C/C(=O)O1
[1]
  IC50: 4.48 µM
[2]
  IC50: 9.37 µM
[3]
  IC50: 0.25 µM
[4]
  IC50: 0.84 µM
[5]
  IC50: 9.74 µM
[6]
  selectivity ratio: 38.9
[7]
  Activity: 19.92%
[8]
  Activity: 54.26%
[9]
  Activity: 13.27%
[10]
  Activity: 32.48%
[11]
  Activity: 11.69%
[12]
  Activity: 30.14%
[13]
  Activity: Active
[14]
  Activity: Dose-dependent effect
[15]
  Activity: 10.49%
[16]
  Activity: 3.45%
[17]
  Activity: 22.69%
[18]
  Activity: 11.26%
[19]
  Activity: 3.21%
[20]
  viability at 0.25 µM: 62.9%
[21]
  Activity: 18.48%
[22]
  Activity: 3.87%
[23]
  Activity: Dose-dependent effect
[24]
  Activity: Dose-dependent effect
[25]
  Activity: Dose-dependent effect
[26]
  Activity: Active
[27]
  Activity: Active
[28]
  Activity: Active
[29]
  Activity: 83.63%
[30]
  Activity: 70.4%
[31]
  Activity: 56.15%
